15 compounds from ChEMBL document CHEMBL4613298, “GPBAR1 Activation by C6-Substituted Hyodeoxycholane Analogues Protect against Colitis” (ACS Med Chem Lett, 2020) can be followed below.

Each structure is given as a SMILES string. Active and inactive are the calls of the source. No cut-off for these calls is given here.

Data set [1] addresses T1, Bile acid receptor (Homo sapiens) (UniProt Q96RI1).
T1 sequence (whole entry): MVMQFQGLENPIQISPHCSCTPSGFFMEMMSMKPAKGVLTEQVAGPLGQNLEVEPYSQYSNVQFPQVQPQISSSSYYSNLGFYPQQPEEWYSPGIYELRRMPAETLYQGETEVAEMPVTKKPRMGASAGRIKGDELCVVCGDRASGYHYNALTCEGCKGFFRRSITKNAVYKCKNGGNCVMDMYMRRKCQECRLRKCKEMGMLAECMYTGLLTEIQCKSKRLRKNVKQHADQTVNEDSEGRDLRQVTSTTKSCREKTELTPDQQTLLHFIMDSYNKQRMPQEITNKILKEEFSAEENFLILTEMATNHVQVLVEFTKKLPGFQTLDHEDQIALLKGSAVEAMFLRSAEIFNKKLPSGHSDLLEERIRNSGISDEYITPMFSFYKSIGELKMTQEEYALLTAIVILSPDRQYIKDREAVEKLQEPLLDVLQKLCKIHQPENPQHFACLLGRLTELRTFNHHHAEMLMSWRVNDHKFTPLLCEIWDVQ
As to the kind of experiment: Transactivation of FXR (unknown origin) expressed in HepG2 cells co-expressing pSG5RXR/pGL4.70 assessed as maximum receptor activation at 10 uM after 18 hrs by IR1 driven dual renilla-luciferase reporter gene assay relative to relative to CDCA. In kind it is cell-based. The method in brief: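 FXR reporter assay in HepG2 cells transfected with FXR and an IR1-driven luciferase reporter, compound at 10 μM. Efficacy is maximal IR1 transactivation relative to CDCA (10 μM). One experiment, triplicate.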

Data set [2] addresses T2, G-protein coupled bile acid receptor 1 (Homo sapiens) (UniProt Q8TDU6).
T2 sequence (whole entry): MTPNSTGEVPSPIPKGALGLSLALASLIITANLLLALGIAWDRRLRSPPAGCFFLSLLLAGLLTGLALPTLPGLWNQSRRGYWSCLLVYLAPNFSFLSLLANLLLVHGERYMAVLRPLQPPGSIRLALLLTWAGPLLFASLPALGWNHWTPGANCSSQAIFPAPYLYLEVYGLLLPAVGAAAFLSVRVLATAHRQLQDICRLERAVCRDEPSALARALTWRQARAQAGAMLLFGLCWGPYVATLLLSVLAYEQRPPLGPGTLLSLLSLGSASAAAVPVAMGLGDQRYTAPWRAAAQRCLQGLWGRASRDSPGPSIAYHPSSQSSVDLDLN
The data set is described as follows: Transactivation of human GPBAR1 receptor expressed in HEK293T cells assessed as maximum receptor activation at 10 uM after 18 hrs by cAMP response element driven renilla-luciferase dual reporter gene assay relative to TLCA. It counts as functional, cell-based. Conditions: HEK-293T. The method in brief:
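HEK-293T cells transfected with GPBAR1 and a CRE-driven luciferase reporter, exposed to compound at 10 μM. Efficacy is maximal CRE transactivation as percent of that caused by TLCA (10 μM). One experiment, triplicate.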
Background: A reporter such as luciferase makes a cellular process visible.

Another data set is filed under the species Homo sapiens. As to the kind of experiment: Selectivity index, ratio of transactivation of human GPBAR1 receptor expressed in HEK293T cells assessed as maximum receptor activation at 10 uM to transactivation of human FXR (unknown origin) expressed in HepG2 cells co-expressing pSG5RXR/pGL4.70 assessed as maximum receptor activation at 10 uM. In kind it is cell-based. The method in brief: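 Ratio of percent activity at GPBAR1 (HEK-293T, CRE-luciferase, 10 μM, vs TLCA 10 μM) to percent activity at FXR (HepG2, IR1-luciferase, 10 μM, vs CDCA 10 μM). Both taken from the same triplicate experiment.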

Data set [3] addresses T2, G-protein coupled bile acid receptor 1 (Homo sapiens). As to the kind of experiment: Agonist activity at GPBAR1 receptor in human THP1 cells assessed as reduction in LPS-induced IL-6 expression at 10 uM after 18 hrs by RT-PCR analysis. In kind it is cell-based. The following applies: THP-1. The gist of the method:
(§1)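 THP1 monocytic/macrophage cells primed with LPS, then coincubated with or without test agent at 10 μM; expression of cytokine genes (IL-1β, IL-6, TNF-α, IL-10) measured.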

Data set [4] is described as follows: Aqueous solubility of compound in pH 7.4 PBS/MeOH at 10 mM after 24 hrs by LC-MS analysis. It counts as physicochemical. The following applies: buffer, pH 7.4, 24 h, 10000 µM.
Data set [5] has as its target T2, G-protein coupled bile acid receptor 1 (Homo sapiens). As to the kind of experiment: Agonist activity at GPBAR1 receptor in human THP1 cells assessed as reduction in LPS-induced IL-1beta expression at 10 uM after 18 hrs by RT-PCR analysis. It counts as cell-based. The following applies: THP-1. The method in brief: as §1
Data set [6] shares this target. As to the kind of experiment: Transactivation of human GPBAR1 receptor expressed in HEK293T cells at 10 to 50 uM after 18 hrs by cAMP response element driven renilla-luciferase dual reporter gene assay. It counts as functional, cell-based. The following applies: HEK-293T.
Data set [7] concerns the target T1, Bile acid receptor (Homo sapiens). As to the kind of experiment: Agonist activity at GST-tagged FXR-LBD (unknown origin) assessed as biotinylated SRC-1 recruitment at 10 uM after 30 mins by Alpha Screen assay.
In data set [8] the target is T2, G-protein coupled bile acid receptor 1 (Homo sapiens). As to the kind of experiment: Agonist activity at GPBAR1 receptor in human THP1 cells assessed as reduction in LPS-induced TNFalpha expression at 10 uM after 18 hrs by RT-PCR analysis. In kind it is cell-based. The following applies: THP-1. The gist of the method: as §1
Data set [9] concerns the target T3, G-protein coupled bile acid receptor 1 (Homo sapiens, UniProt Q8TDU6).
T3 sequence (Q8TDU6 whole entry): T2 sequence (whole entry)
As to the kind of experiment: Agonist activity at human GPBAR1 receptor expressed in HEK293T cells after 18 hrs by cAMP response element driven renilla-luciferase dual reporter gene assay. In kind it is functional, cell-based, HEK-293T. The method in brief: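 GPBAR1 transactivation in transfected HEK-293T cells carrying a CRE-luciferase reporter; potency expressed as EC50. Data from one experiment run in triplicate.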

Broadly, the EC50 is the midpoint of the concentration-response curve. Low readings indicate greater potency, high ones weaker potency.

Turning to `C[C@H](CC#N)[C@H]1CC[C@H]2[C@@H]3C[C@](O)(Cc4ccccc4)[C@@H]4C[C@H](O)CC[C@]4(C)[C@H]3CC[C@]12C`, the max activation in [1] came out at 4.4%; in data set [2], 8.3%. Moreover, the Selectivity Index in the data set listed under Homo sapiens turned out to be 1.88.
As for `C=CCCC[C@]1(O)C[C@H]2[C@@H]3CC[C@H]([C@H](C)CC#N)[C@@]3(C)CC[C@@H]2[C@@]2(C)CC[C@@H](O)C[C@@H]12`, the results for the max activation in data set [1] and in [2] were 1.6% and 90.1%, respectively. Further, the result in data set [3] and in [5] was Active. Further, in data set [4], the solubility result was “Soluble”. Further, in the data set listed under Homo sapiens, the Selectivity Index came out at 56.3.
Take `C[C@H](CC#N)[C@H]1CC[C@H]2[C@@H]3C[C@@](O)(c4ccccc4)[C@@H]4C[C@H](O)CC[C@]4(C)[C@H]3CC[C@]12C`: the max activation turned out to be 18.2% in data set [1] and 38.8% in data set [2]. In addition, in the data set filed under Homo sapiens, the Selectivity Index was 2.13.
`CCC[C@@]1(O)C[C@@H]2[C@H](CC[C@]3(C)[C@@H]([C@H](C)CC#N)CC[C@@H]23)[C@@]2(C)CC[C@@H](O)C[C@H]12`: the result in [6] and in [7] was inactive.
In the case of `C=CC[C@@]1(O)C[C@@H]2[C@H](CC[C@]3(C)[C@@H]([C@H](C)CC#N)CC[C@@H]23)[C@@]2(C)CC[C@@H](O)C[C@H]12`, the outcome in data set [6] and in [7] was inactive.
Take `CC(C)[C@]1(O)C[C@@H]2[C@H](CC[C@]3(C)[C@@H]([C@H](C)CC#N)CC[C@@H]23)[C@@]2(C)CC[C@@H](O)C[C@H]21`: the max activation came out at 4.3% in data set [1] and 22.2% in data set [2]. The Selectivity Index in the data set filed under Homo sapiens is 5.16.
Turning to `C[C@H](CC#N)[C@H]1CC[C@H]2[C@@H]3C[C@](C)(O)[C@@H]4C[C@H](O)CC[C@]4(C)[C@H]3CC[C@]12C`, the max activation worked out at 6.4% in [1] and 95.4% in data set [2]. Besides, the outcome in [3], in data set [5] and in [8] was Active. In addition, the solubility result in [4] was “Soluble”. For the same compound, in the data set filed under Homo sapiens, the Selectivity Index was 14.9.
As to `C[C@H](CC#N)[C@H]1CC[C@H]2[C@@H]3C[C@H](O)[C@@H]4C[C@H](O)CC[C@]4(C)[C@H]3CC[C@]12C`, the max activation in [1] came to 3.5%; in [2], 119%. In data set [9], a half-maximal response (EC50) required 2.65 µM. In addition, in the data set filed under Homo sapiens, the Selectivity Index is 33.9.
For the compound `C[C@H](CC#N)[C@H]1CC[C@H]2[C@@H]3C[C@@](C)(O)[C@@H]4C[C@H](O)CC[C@]4(C)[C@H]3CC[C@]12C`, the max activation was found to be 5.5% in data set [1] and 83.4% in data set [2]. The outcome in data set [3] and in [5] was Active. The solubility entry in data set [4] is recorded as “Soluble”. In addition, the Selectivity Index in the data set listed under Homo sapiens was 15.1.
Consider `CCC[C@]1(O)C[C@H]2[C@@H]3CC[C@H]([C@H](C)CC#N)[C@@]3(C)CC[C@@H]2[C@@]2(C)CC[C@@H](O)C[C@@H]12`, for which the results for the max activation in data set [1] and in [2] were 3.1% and 67.1%, respectively. For the same compound, the Selectivity Index in the data set filed under Homo sapiens turned out to be 21.6.
The corresponding values for `C=C[C@]1(O)C[C@@H]2[C@H](CC[C@]3(C)[C@@H]([C@H](C)CC#N)CC[C@@H]23)[C@@]2(C)CC[C@@H](O)C[C@H]21` are 2.2%, 62.5% and 28.4.
For the compound `C[C@H](CC#N)[C@H]1CC[C@H]2[C@@H]3C[C@@](C)(O)[C@H]4C[C@H](O)CC[C@]4(C)[C@H]3CC[C@]12C`, the outcome in [6] and in data set [7] was inactive.
Consider `CC[C@@]1(O)C[C@H]2[C@@H]3CC[C@H]([C@H](C)CC#N)[C@@]3(C)CC[C@@H]2[C@@]2(C)CC[C@@H](O)C[C@@H]12`, for which the max activation is 6.6% in data set [1] and 65.9% in data set [2]. Further, the result in [3], in data set [5] and in data set [8] was Active. For the same compound, the solubility entry in data set [4] is given as “Soluble”. Moreover, the Selectivity Index in the data set filed under Homo sapiens came out at 9.9.
Take `C=CC[C@@]1(O)C[C@H]2[C@@H]3CC[C@H]([C@H](C)CC#N)[C@@]3(C)CC[C@@H]2[C@@]2(C)CC[C@@H](O)C[C@@H]12`: the max activation in data set [1] was 4.1%; in data set [2] it was 62.5%. The compound also yielded an EC50 in data set [9] of 0.1 µM. In addition, the Selectivity Index in the data set listed under Homo sapiens was 15.2.
Take `CC[C@@]1(O)C[C@@H]2[C@H](CC[C@]3(C)[C@@H]([C@H](C)CC#N)CC[C@@H]23)[C@@]2(C)CC[C@@H](O)C[C@H]12`: the outcome in [6] and in [7] was inactive.
